Experimental findings from ChEMBL document CHEMBL1124389, “Spermexatin and spermexatol: new synthetic spermidine-based siderophore analogues” (1989) are described below.

Holding throughout (type): functional
The test system of experiment [1] is Escherichia coli. Briefly: Compound (10 mM) was tested for the ability to stimulate growth of Escherichia coli UT 2300 at 18 h. A digest of the protocol: (§1)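 Disk-diffusion growth-promotion assay on E. coli RW 193 (FepA+) or its FepA− derivative UT2300. Cells were seeded at 10⁴/mL into Luria agar containing the iron chelator EDDA. Siderophores were dissolved in ethanol at 50, 10, 1 or 0.2 mM, spotted onto sterile disks, and the ethanol was evaporated. Plates were incubated 18 h at 37 °C and scored for growth around the disks. A 10 mM FeCl₃ disk served as positive control.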

Experiment [2] deals with Vibrio cholerae. The experiment is described as follows: Compound (1 mM) was tested for the ability to stimulate growth of Vibrio cholera 1510 at 18 h.
Experiment [3] has as its system Vibrio cholerae. Briefly: Compound (0.2 mM) was tested for the ability to stimulate growth of Vibrio cholera Lou 15 at 18 h.
In experiment [4] the test system is Escherichia coli. The experiment is described as follows: Compound (50 mM) was tested for the ability to stimulate growth of Escherichia coli UT 2300 at 18 h. A digest of the protocol:
as §1

Experiment [5] relates to Vibrio cholerae. The experiment is described as follows: Compound (1 mM) was tested for the ability to stimulate growth of Vibrio cholera Lou 15 at 18 h.
For experiment [6], the system named is Vibrio cholerae. The experiment is described as follows: Compound (10 mM) was tested for the ability to stimulate growth of Vibrio cholera 1510 at 18 h.
The subject of experiment [7] is Escherichia coli. Briefly: Compound (1 mM) was tested for the ability to stimulate growth of Escherichia coli RW 193 at 18 h. Put shortly:
as §1

Experiment [8] concerns Escherichia coli. Briefly: Compound (0.2 mM) was tested for the ability to stimulate growth of Escherichia coli UT 2300 at 18 h. A digest of the protocol: as §1
Experiment [9] deals with Escherichia coli. Briefly: Compound (1 mM) was tested for the ability to stimulate growth of Escherichia coli UT 2300 at 18 h. A digest of the protocol:
as §1

For experiment [10], the system named is Vibrio cholerae. The experiment is described as follows: Compound (10 mM) was tested for the ability to stimulate growth of Vibrio cholera Lou 15 at 18 h.
Experiment [11] relates to Vibrio cholerae. Briefly: Compound (0.2 mM) was tested for the ability to stimulate growth of Vibrio cholera 1510 at 18 h.
The test system of experiment [12] is Vibrio cholerae. Briefly: Compound (50 mM) was tested for the ability to stimulate growth of Vibrio cholera Lou 15 at 18 h.
The subject of experiment [13] is Escherichia coli. Briefly: Compound (10 mM) was tested for the ability to stimulate growth of Escherichia coli RW 193 at 18 h. A digest of the protocol:
as §1

Experiment [14] deals with Vibrio cholerae. Briefly: Compound (50 mM) was tested for the ability to stimulate growth of Vibrio cholera 1510 at 18 h.
Experiment [15] has as its system Escherichia coli. The experiment is described as follows: Compound (50 mM) was tested for the ability to stimulate growth of Escherichia coli RW 193 at 18 h. A digest of the protocol:
as §1

In experiment [16] the test system is Escherichia coli. The experiment is described as follows: Compound (0.2 mM) was tested for the ability to stimulate growth of Escherichia coli RW 193 at 18 h. Put shortly: as §1
Experiment [17] has as its system Vibrio cholerae. The experiment is described as follows: Compound (1 mM) was tested for the ability to stimulate growth of Vibrio cholera Lou 15 at 42h.
Experiment [18] relates to Vibrio cholerae. Briefly: Compound (0.2 mM) was tested for the ability to stimulate growth of Vibrio cholera Lou 15 at 42h.
Experiment [19] deals with Vibrio cholerae. The experiment is described as follows: Compound (10 mM) was tested for the ability to stimulate growth of Vibrio cholera Lou 15 at 42h.

Turning to `CN(O)C(=O)CCC(=O)NCCCCN(CCCNC(=O)CCC(=O)N(C)O)C(=O)CCC(=O)N(C)O`, the Growth zone in the experiment on Escherichia coli [1] was found to be 0 mm; with Vibrio cholerae [2], 0 mm; with Vibrio cholerae [3], 16 mm; with Escherichia coli [4] it was 12 mm; in the experiment with Vibrio cholerae [5], 17 mm; in the experiment on Vibrio cholerae [6], 0 mm. Also, the Growth zone in the experiment with Escherichia coli [7] is 0 mm; in the experiment on Escherichia coli [8], 0 mm; with Escherichia coli [9], 0 mm; in the experiment on Vibrio cholerae [10], 17 mm; with Vibrio cholerae [11], 0 mm; in the experiment on Vibrio cholerae [12] it was 19 mm. In addition, the Growth zone in the experiment on Escherichia coli [13] stood at 0 mm; with Vibrio cholerae [14], 0 mm; in the experiment on Escherichia coli [15] it was 12 mm; in the experiment on Escherichia coli [16], 0 mm.
As for `CN(O)C(=O)CCCC(=O)NCCCCN(CCCNC(=O)CCCC(=O)N(C)O)C(=O)CCCC(=O)N(C)O`, the Growth zone stood at 0 mm in the experiment with Vibrio cholerae [17]; 10 mm in the experiment with Escherichia coli [1]; 0 mm with Vibrio cholerae [2]; 16 mm in the experiment with Escherichia coli [4]; 0 mm with Vibrio cholerae [6]; 0 mm with Escherichia coli [7]. In addition, the Growth zone was found to be 0 mm with Escherichia coli [8]; 0 mm in the experiment on Escherichia coli [9]; 0 mm with Vibrio cholerae [11]; 12 mm in the experiment on Vibrio cholerae [12]; 10 mm in the experiment with Escherichia coli [13]; 0 mm with Vibrio cholerae [18]. Further, the Growth zone is 12 mm in the experiment with Vibrio cholerae [14], 0 mm in the experiment with Vibrio cholerae [19], 18 mm in the experiment with Escherichia coli [15] and 0 mm in the experiment on Escherichia coli [16].
Consider `O=C(N[C@H]1COC(=O)[C@@H](NC(=O)c2cccc(O)c2O)COC(=O)[C@@H](NC(=O)c2cccc(O)c2O)COC1=O)c1cccc(O)c1O` [ENTEROBACTIN], for which the Growth zone is 0 mm in the experiment on Escherichia coli [1]; 0 mm with Vibrio cholerae [2]; 0 mm with Vibrio cholerae [3]; 22 mm in the experiment on Vibrio cholerae [5]; 0 mm in the experiment on Vibrio cholerae [6]; 40 mm with Escherichia coli [7]. Further, the Growth zone in the experiment with Escherichia coli [8] was 0 mm; in the experiment on Escherichia coli [9] it was 0 mm; in the experiment with Vibrio cholerae [10] it was 28 mm; with Vibrio cholerae [11] it was 0 mm; in the experiment with Escherichia coli [16], 28 mm.
For `CN(O)C(=O)CCC(=O)N(CCCCNC(=O)c1cccc(O)c1O)CCCNC(=O)c1cccc(O)c1O` [SPERMEXATOL], the Growth zone with Vibrio cholerae [17], in the experiment on Escherichia coli [1], with Vibrio cholerae [2], in the experiment with Escherichia coli [4], in the experiment on Vibrio cholerae [6] and in the experiment on Escherichia coli [7] was 0 mm each time. Besides, the Growth zone with Escherichia coli [8] came to 0 mm; with Escherichia coli [9], 0 mm; with Vibrio cholerae [11], 0 mm; with Vibrio cholerae [12] it was 36 mm; with Escherichia coli [13] it was 12 mm; in the experiment on Vibrio cholerae [18], 0 mm. Moreover, the Growth zone with Vibrio cholerae [14] worked out at 28 mm; with Vibrio cholerae [19], 0 mm; with Escherichia coli [15], 21 mm; in the experiment on Escherichia coli [16], 0 mm.
In the case of `CC1OC(c2cccc(O)c2O)=NC1C(=O)NCCCN(CCCNC(=O)c1cccc(O)c1O)C(=O)C1N=C(c2cccc(O)c2O)OC1C` (centres undefined) [VIBRIOBACTIN], the Growth zone with Escherichia coli [1] is 0 mm; with Vibrio cholerae [2] it was 0 mm; with Vibrio cholerae [3], 32 mm; in the experiment on Escherichia coli [4], 0 mm; in the experiment with Vibrio cholerae [5] it was 32 mm; in the experiment with Vibrio cholerae [6] it was 0 mm. Besides, the Growth zone came out at 0 mm in the experiment with Escherichia coli [7]; 0 mm in the experiment on Escherichia coli [8]; 0 mm in the experiment on Escherichia coli [9]; 32 mm in the experiment on Vibrio cholerae [10]; 0 mm in the experiment with Vibrio cholerae [11]; 0 mm in the experiment on Escherichia coli [13]. The Growth zone in the experiment on Vibrio cholerae [14], in the experiment with Escherichia coli [15] and in the experiment on Escherichia coli [16] was 0 mm throughout.
